Assay outcomes (PubChem)
Sampled rows, rich in hits. Any-hit rate of the full collection: about 2.9%.
CHO-K1 Ca antag – nonselective inhibitor or artifact in parental CHO-K1 cells; ATP-induced calcium, Fluo-8 fluorescence; inhibition, % at 3 µM; AID 602250; hit rate 0.6% among 360,000;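 active = inhibition above a per-plate cutoff, the plate's mean sample inhibition plus 3 SD, cut at about 24% in these data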;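 note: 0% = DMSO plus EC80 ATP and 100% = DMSO alone without ATP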
OX1R antag-1 – antagonists of human orexin 1 receptor (OX1R); inhibition, % at 6.6 µM; OX1R-expressing cells, FRET antagonist read-out; hit rate 1.8% among 330,000; AID 485270, 2010; in the data active = inhibition mostly above about 38%, no sharp cut-off; inactive = mostly below about 40%;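 note: 0% = agonist challenge alone and 100% = reference antagonist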
Target sequence (O43613 whole entry, looked up): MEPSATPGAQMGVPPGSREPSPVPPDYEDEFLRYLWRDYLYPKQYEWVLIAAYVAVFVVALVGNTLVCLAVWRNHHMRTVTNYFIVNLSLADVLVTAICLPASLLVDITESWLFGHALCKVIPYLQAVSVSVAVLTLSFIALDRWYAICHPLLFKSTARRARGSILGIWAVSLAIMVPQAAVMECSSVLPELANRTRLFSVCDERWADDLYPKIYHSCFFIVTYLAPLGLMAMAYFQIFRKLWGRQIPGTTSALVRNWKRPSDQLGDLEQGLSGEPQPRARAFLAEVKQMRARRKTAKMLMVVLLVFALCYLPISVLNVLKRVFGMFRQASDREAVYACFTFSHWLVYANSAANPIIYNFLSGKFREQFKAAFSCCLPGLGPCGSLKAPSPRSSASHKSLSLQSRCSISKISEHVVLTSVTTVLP
CHO parental Ca – ATP-evoked calcium signal inhibitors, parental CHO, primary screen, counter-screen for OX1R antagonist project, cell-based, fluorescence, Fluo-8 calcium dye; parental CHO-K1, ATP-induced calcium, Fluo-8 fluorescence; inhibition, % at 5.6 µM; hit rate 0.63% among 330,000; AID 463079, 2010;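 active = inhibition above that plate's mean sample inhibition plus 3 SD, cut at about 26% in these data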;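 note: 0% = ATP-challenged DMSO wells and 100% = DMSO wells without ATP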
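Assay system: untransfected parental CHO cell line. Also added: ATP agonist challenge. Dosing: one dose, 5.6 µM nominal. Measured by: Fluo-8 fluorescence. Read-out: % inhibition. Benchmarks: ATP wells versus no-ATP DMSO wells. Repeats: no replicates.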
M1 ag parental – counter-screen for M1 agonists: effect in parental CHO-K1 cells | AID 602248, 2012 | activation, % at 3 µM | Fluo-8 calcium fluorescence; scaled to maximal ATP response, vehicle zero | hit rate 0.48% among 360,000; in the data active = activation above about 15%;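 note: untransfected CHO-K1 host cells lacking M1 receptor as counterscreen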
OX1R antag-2 – OX1R (HCRTR1) antagonists, primary screen, fluorescence, CHO/OX1R cells, Fluo-8 calcium, orexin A; Fluo-8 calcium fluorescence; Orexin/Hypocretin receptor type 1 (Homo sapiens), O43613; AID 434989, 2010; hit rate 0.43% among 330,000; inhibition, % at 5 µM;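 active = inhibition above its plate's threshold, mean inhibition of all tested compounds on the plate plus 3 SD, cut at about 37% in these data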;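 note: 0% = orexin A challenge wells and 100% = SB-334867-A antagonist wells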
M1 PAM parental – nonselective calcium activators in parental CHO-K1 cells, primary screen, counter-screen for M1 PAM project, cell-based, Fluo-8 calcium fluorescence, full deck, 1536-well | AID 602247, 2012 | activation, % at 3 µM | ATP EC20; 0% at ATP EC20, 100% at ATP max | hit rate 0.02% among 360,000;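 active = activation above the run cutoff, the mean activation of all test compounds plus 3 SD, cut at about 40% in these data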;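 note: peak over basal fluorescence ratio in a 140 s read after ATP addition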
* marks the source's active call; other numbers are inactive results.

How did CCCSc1nc(N)c(C#N)c(-c2ccc(C)cc2)c1C#N do in these assays?
CHO-K1 Ca antag: -13; OX1R antag-1: 17; CHO parental Ca: 41*; M1 ag parental: 2; OX1R antag-2: 5; M1 PAM parental: 20

How did NC(=O)c1ccsc1NC(=O)COC(=O)CNC(=O)c1ccc(Cl)cc1 do in these assays?
CHO-K1 Ca antag: -22; OX1R antag-1: 7; CHO parental Ca: -24; M1 ag parental: 9; OX1R antag-2: -30; M1 PAM parental: 29

What do the screens show for `Cc1cccc(OCC(=O)OCC(=O)Nc2sccc2C(N)=O)c1`?
CHO-K1 Ca antag: 8; OX1R antag-1: 3; CHO parental Ca: 33*; M1 ag parental: 20*; OX1R antag-2: 44*; M1 PAM parental: -17

Results for NS(=O)(=O)c1ccc(-c2ccc(C=C3C(=O)c4ccccc4C3=O)o2)cc1 ?
CHO-K1 Ca antag: -10; OX1R antag-1: 28; CHO parental Ca: -11; M1 ag parental: 1; OX1R antag-2: -7; M1 PAM parental: 4

How did CCOc1ccc(-c2cc(C(=O)Nc3ccc4c(c3)OCCO4)c3ccccc3n2)cc1 do in these assays?
CHO-K1 Ca antag: 30*; OX1R antag-1: 13; CHO parental Ca: -21; M1 ag parental: 3; OX1R antag-2: -19; M1 PAM parental: 5

What do the screens show for `COc1cc2c(cc1OC)C(=O)CCC2`?
CHO-K1 Ca antag: -6; M1 ag parental: 1; M1 PAM parental: 13

Results for O=C(O)/C(=C/c1ccc(Cl)c([N+](=O)[O-])c1)c1ccc(S(=O)(=O)N2CCCCC2)s1 ?
CHO-K1 Ca antag: -1; M1 ag parental: 0; M1 PAM parental: -3

Results for CC1(C)Cc2c(sc(NC(=O)c3ccc(C(=O)c4ccccc4)cc3)c2C(N)=O)C(C)(C)N1 ?
CHO-K1 Ca antag: 8; OX1R antag-1: 3; CHO parental Ca: 29*; M1 ag parental: 8; OX1R antag-2: 28; M1 PAM parental: -8

What do the screens show for `CC(=O)N(C1=C(N)C(=O)c2ccccc2C1=O)C(C)C`?
CHO-K1 Ca antag: -15; OX1R antag-1: 48*; CHO parental Ca: -3; M1 ag parental: 0; OX1R antag-2: -6; M1 PAM parental: 10

Results for COc1ccc(Cl)c(-c2cc(C(=O)Nc3ccc(F)cc3)[nH]n2)c1 ?
CHO-K1 Ca antag: 10; M1 ag parental: 4; M1 PAM parental: -8

What do the screens show for `CCN(CC)c1ccc2cc(C(N)=O)c(=N)oc2c1`?
CHO-K1 Ca antag: -18; OX1R antag-1: 71; CHO parental Ca: -14; M1 ag parental: 2; OX1R antag-2: -28; M1 PAM parental: 10

Results for O=C(OCc1ccccc1)N1CCC2CC1c1ccc(N3CCNCC3)cc12 (centres undefined) ?
CHO-K1 Ca antag: 6; M1 ag parental: 2; M1 PAM parental: 14

What do the screens show for `CCOc1ccc(S(=O)(=O)N2CCN(c3ccc(C)cc3C)CC2)cc1`?
CHO-K1 Ca antag: 2; OX1R antag-1: 9; CHO parental Ca: 27*; M1 ag parental: 0; OX1R antag-2: -18; M1 PAM parental: 15

How did O=C(N/N=C\c1ccc([N+](=O)[O-])o1)c1cncc(Br)c1 do in these assays?
CHO-K1 Ca antag: 16; OX1R antag-1: 32; CHO parental Ca: -4; M1 ag parental: 0; OX1R antag-2: -5; M1 PAM parental: -25

How did CCCCCCc1cc2cc(C(N)=O)c(=N)oc2cc1O do in these assays?
OX1R antag-1: 55*; CHO parental Ca: -7; OX1R antag-2: -22

How did CC(Oc1ccc(Cl)cc1Cl)c1nc(-c2ccc(NC(=O)c3cccnc3)cc2)no1 (centres undefined) do in these assays?
CHO-K1 Ca antag: -16; OX1R antag-1: 0; CHO parental Ca: -14; M1 ag parental: 0; OX1R antag-2: -24; M1 PAM parental: 17

How did O=C(Nc1ccc(Br)c(C(F)(F)F)c1)c1ccc(C(F)(F)F)cc1 do in these assays?
CHO-K1 Ca antag: 16; OX1R antag-1: 62*; CHO parental Ca: 40*; M1 ag parental: 12; OX1R antag-2: 60*; M1 PAM parental: -5

Results for O=C(OCc1ccc(O)cc1)c1c(-c2ccsc2)oc2ccc(N3CCOCC3)cc12 ?
CHO-K1 Ca antag: 0; OX1R antag-1: 26; CHO parental Ca: -2; M1 ag parental: 1; OX1R antag-2: -14; M1 PAM parental: 5

Results for O=P(CCCCCCCCCP(=O)(c1ccccc1)c1ccccc1)(c1ccccc1)c1ccccc1 ?
CHO-K1 Ca antag: 16; OX1R antag-1: 26; CHO parental Ca: 100*; M1 ag parental: 6; OX1R antag-2: 86*; M1 PAM parental: -1

How did CCCCN1C(=O)/C(=C2/Sc3ccc(OC)cc3N2CC)SC1=S do in these assays?
CHO-K1 Ca antag: -11; OX1R antag-1: 7; CHO parental Ca: -13; M1 ag parental: 1; OX1R antag-2: -18; M1 PAM parental: 13

How did Brc1cnc2nc[nH]c2c1 do in these assays?
CHO-K1 Ca antag: -10; OX1R antag-1: 7; CHO parental Ca: -19; M1 ag parental: 1; OX1R antag-2: -1; M1 PAM parental: 4

Results for COCCCN1C(=O)c2ccc(C(=O)NCc3ccccn3)cc2C1=O ?
CHO-K1 Ca antag: -16; OX1R antag-1: 39*; CHO parental Ca: 3; M1 ag parental: 1; OX1R antag-2: 6; M1 PAM parental: 16

Results for Cc1cn([C@H]2C[C@H](O)[C@@H](CCC(=O)NCc3cccs3)O2)c(=O)[nH]c1=O ?
CHO-K1 Ca antag: 24*; M1 ag parental: 0; M1 PAM parental: -8

What do the screens show for `COc1ccc(CN2C(=O)C(CC(=O)NC3CC3)CC(C(=O)N(C)C)=C2C)cc1` (centres undefined)?
CHO-K1 Ca antag: -5; M1 ag parental: 1; M1 PAM parental: 17

What do the screens show for `COc1ccc(N=C2C(=O)Nc3ccc(C)c(Br)c32)cc1`?
CHO-K1 Ca antag: 26*; OX1R antag-1: 25; CHO parental Ca: -2; M1 ag parental: -1; OX1R antag-2: -3; M1 PAM parental: -21

What do the screens show for `COc1ccc(C=C2C(=O)OC(C)(C)OC2=O)cc1OC`?
CHO-K1 Ca antag: 12; OX1R antag-1: 9; CHO parental Ca: -13; M1 ag parental: 0; OX1R antag-2: -15; M1 PAM parental: -13

Results for Cc1ccc(C(C(=O)NCc2ccccc2)N(Cc2cccs2)C(=O)c2ccc3c(c2)OCCO3)cc1 (centres undefined) ?
CHO-K1 Ca antag: 13; OX1R antag-1: 58*; CHO parental Ca: 6; M1 ag parental: 10; OX1R antag-2: 13; M1 PAM parental: 13
